Reference: ChEMBL document CHEMBL1129974, “Discovery of HIV-1 integrase inhibitors by pharmacophore searching” (J Med Chem, 1997)

What was measured:
[1] = target: Human immunodeficiency virus type 1 integrase (Human immunodeficiency virus 1) (UniProt Q7ZJM1); test: Percentage inhibition was obtained by performing in vitro assay on purified recombinant integrase by 3''-processing method at 100 micro g/mL (experiment 1)
Summary of the method: (§1)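 Single concentration of 100 µg/mL tested. Recombinant HIV-1 integrase (200 nM final) preincubated with compound for 30 min at 30 °C in Mn2+/DMSO buffer, then reacted for 60 min with 20 nM 5′-32P-labeled 21-mer LTR duplex. Gel and phosphorimager quantitation of 19-mer 3′-processing and strand transfer products. %I = 100×[1−(D−C)/(N−C)], relative to DNA-alone and DNA+integrase controls.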

[2] = target: Human immunodeficiency virus type 1 integrase (Human immunodeficiency virus 1) (UniProt Q7ZJM1); test: Percentage inhibition was obtained by performing in vitro assay on purified recombinant integrase by strand transfer method at 100 micro g/mL (experiment 2); summary of the method: as §1
[3] = target: Human immunodeficiency virus type 1 integrase (Human immunodeficiency virus 1) (UniProt Q7ZJM1); test: Percentage inhibition was obtained by performing in vitro assay on purified recombinant integrase by strand transfer method at 100 micro g/mL (experiment 1); summary of the method: as §1
[4] = target: Human immunodeficiency virus type 1 integrase (Human immunodeficiency virus 1) (UniProt Q7ZJM1); test: Percentage inhibition was obtained by performing in vitro assay on purified recombinant integrase by 3''-processing method at 100 micro g/mL (experiment 2); summary of the method: as §1
[5] = target: T1, Human immunodeficiency virus type 1 integrase (Human immunodeficiency virus 1, UniProt Q7ZJM1); test: Inhibitory concentration against purified recombinant integrase by strand transfer 3D search (experiment 1)
T1 sequence (Q7ZJM1 whole entry): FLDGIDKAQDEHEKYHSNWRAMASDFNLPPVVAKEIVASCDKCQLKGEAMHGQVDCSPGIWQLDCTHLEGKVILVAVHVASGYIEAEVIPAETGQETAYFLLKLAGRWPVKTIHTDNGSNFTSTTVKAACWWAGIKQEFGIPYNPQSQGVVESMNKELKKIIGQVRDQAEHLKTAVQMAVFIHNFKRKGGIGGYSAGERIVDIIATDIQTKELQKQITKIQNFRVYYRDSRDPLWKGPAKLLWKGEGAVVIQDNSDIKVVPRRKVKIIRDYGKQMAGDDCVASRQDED
Summary of the method: (§2)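 Recombinant wild-type HIV-1 integrase, final 200 nM, preincubated with inhibitor for 30 min at 30 °C. Buffer: 50 mM NaCl, HEPES/MOPS, 7.5 mM MnCl2 when specified, 10% DMSO, 10% glycerol, BSA, 2-mercaptoethanol. Then 20 nM 5′-32P-labeled 21-mer U5 LTR duplex (AE117/AE118) added for 60 min. Products separated on denaturing 20% urea gel and quantified by phosphorimager. 3′-processing (19-mer) and strand transfer products read in one reaction. IC50 read from plot of concentration vs percent inhibition, several concentrations.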

[6] = target: T1, Human immunodeficiency virus type 1 integrase; test: Inhibitory concentration against purified recombinant integrase by strand transfer 3D search (experiment 2); summary of the method: as §2
[7] = target: T1, Human immunodeficiency virus type 1 integrase; test: Inhibitory concentration against purified recombinant integrase by 3'-processing in vitro assay (experiment 2); summary of the method: as §2
[8] = target: T1, Human immunodeficiency virus type 1 integrase; test: Inhibitory concentration against purified recombinant integrase by 3'-processing in vitro assay (experiment 1); summary of the method: as §2
[9] = target: T1, Human immunodeficiency virus type 1 integrase; test: Inhibitory concentration against purified recombinant integrase by strand transfer in vitro assay (experiment 1); summary of the method: as §2
[10] = target: T1, Human immunodeficiency virus type 1 integrase; test: Inhibitory concentration against purified recombinant integrase by strand transfer in vitro assay (experiment 2); summary of the method: as §2
[11] = target: T1, Human immunodeficiency virus type 1 integrase; test: Inhibitory concentration against purified recombinant integrase by 3'-processing in 3D search (experiment 2); summary of the method: as §2
[12] = target: T1, Human immunodeficiency virus type 1 integrase; test: Inhibitory concentration against purified recombinant integrase by 3'-processing in 3D search (experiment 1); summary of the method: as §2
[13] = target: T1, Human immunodeficiency virus type 1 integrase; test: Inhibitory concentration against purified recombinant integrase by 3'-processing in vitro assay
[14] = target: T1, Human immunodeficiency virus type 1 integrase; test: Inhibitory concentration against purified recombinant integrase by strand transfer in vitro assay
[15] = target: T1, Human immunodeficiency virus type 1 integrase; test: Inhibitory concentration against purified recombinant integrase by 3'-processing in 3D search
[16] = target: T1, Human immunodeficiency virus type 1 integrase; test: (§3) Inhibitory concentration against purified recombinant integrase by strand transfer 3D search
[17] = target: T1, Human immunodeficiency virus type 1 integrase; test: as §3; summary of the method: as §2; remark: listed apart in the source
[18] = target: T1, Human immunodeficiency virus type 1 integrase; test: Inhibitory concentration against purified recombinant integrase by strand transferrin vitro assay; summary of the method: as §2

Chain of Human immunodeficiency virus type 1 integrase (Human immunodeficiency virus 1) (Q7ZJM1 as listed by the source): as the sequence (Q7ZJM1 whole entry) above

Compound: O=C(NCO)c1ccccc1O
- inhibition [1]: 25.8%
- inhibition [2]: 55.2%
- inhibition [3]: 61.5%
- inhibition [4]: 10.2%

Compound: CCN(CC)CCCC(C)Nc1ccnc2ccc(Cl)nc12 (stereo not given)
- inhibition [1]: 43.7%
- inhibition [2]: 56.6%
- inhibition [3]: 87.4%
- inhibition [4]: 30.6%

Compound: O=C(NCCO)c1cc(Cl)ccc1O
- inhibition [1]: 0.4%
- inhibition [2]: 13.4%
- inhibition [3]: 0%
- inhibition [4]: 2.2%

Compound: O=C(N/N=C/c1ccccc1O)C(O)(c1ccccc1)c1ccccc1
- inhibition [1]: 34.7%
- inhibition [2]: 74.1%
- inhibition [3]: 70.5%
- inhibition [4]: 56.7%

Compound: CCCCCCCCCCCCCCCCCCCN1CN(CO)CN(CO)C1=O
- inhibition [1]: 20.8%
- inhibition [2]: 69.7%
- inhibition [3]: 54.4%
- inhibition [4]: 43.2%

Compound: O=C(N/N=C/c1ccccc1O)C(O)c1ccccc1 (stereo not given)
- inhibition [1]: 37%
- inhibition [2]: 70.2%
- inhibition [3]: 77.9%
- inhibition [4]: 45.8%

Compound: O=C(CC(O)c1cccnc1)CC(O)c1cccnc1 (stereo not given)
- inhibition [1]: 22.5%
- inhibition [2]: 43.2%
- inhibition [3]: 48.1%
- inhibition [4]: 19.1%

Compound: CCC/C=C/C=C/[C@@H]1C[C@@H](O)[C@@H](O)C(=O)[C@H]1CO
- IC50 [5]: 267 µM
- IC50 [6]: 134 µM
- IC50 [7]: 289 µM
- IC50 [8]: 350 µM
- IC50 [9]: 268 µM
- IC50 [10]: 135 µM
- IC50 [11]: 291 µM
- IC50 [12]: 350 µM

Compound: O=C(CC(O)(c1ccccc1)c1ccc(Cl)cc1)NC(=O)c1ccccc1O (stereo not given)
- IC50 [5]: 101 µM
- IC50 [6]: 141 µM
- IC50 [7]: 238 µM
- IC50 [8]: 182 µM
- IC50 [9]: 101 µM
- IC50 [10]: 142 µM
- IC50 [11]: 237 µM
- IC50 [12]: 182 µM

Compound: C[C@H]1C(=O)c2c(cc(O)c(C3OC(CO)C(O)C(O)C3O)c2O)OC1c1ccc(O)c(O)c1 (stereo not given in full)
- IC50 [5]: 103 µM
- IC50 [6]: 47.4 µM
- IC50 [7]: 124 µM
- IC50 [8]: 177 µM
- IC50 [9]: 103 µM
- IC50 [10]: 47.6 µM
- IC50 [11]: 125 µM
- IC50 [12]: 177 µM

Compound: O=C(NN(CCO)CCO)c1ccccc1
- inhibition [1]: 25%
- inhibition [2]: 69.9%
- inhibition [3]: 52.4%
- inhibition [4]: 43.9%

Compound: O=C(NO)/C(CC(=O)c1ccc(O)cc1O)=N\O
- IC50 [5]: 16.5 µM
- IC50 [6]: 35.8 µM
- IC50 [7]: 71.3 µM
- IC50 [8]: 29.9 µM
- IC50 [9]: 16.5 µM
- IC50 [10]: 35.8 µM
- IC50 [11]: 70.8 µM
- IC50 [12]: 29.9 µM

Compound: O=C1Oc2ccccc2C(O)C1C(c1ccccc1)C1C(=O)Oc2ccccc2C1O (stereo not given)
- IC50 [13]: 43.4 µM
- IC50 [14]: 38.8 µM

Compound: O=C(CCCCC(=O)c1ccc(O)cc1O)OCCO
- IC50 [5]: 184 µM
- IC50 [6]: 234 µM
- IC50 [7]: 367 µM
- IC50 [8]: 294 µM
- IC50 [9]: 185 µM
- IC50 [10]: 233 µM
- IC50 [11]: 368 µM
- IC50 [12]: 294 µM

Compound: O=C(OCCO)c1ccccc1O
- inhibition [1]: 10.9%
- inhibition [2]: 18.9%
- inhibition [3]: 17.1%
- inhibition [4]: 2.6%

Compound: COc1cc2oc(-c3ccc(O)cc3)cc(=O)c2c(O)c1C1OC(CO)C(O)C(O)C1O (stereo not given)
- IC50 [5]: 134 µM
- inhibition [1]: 62.7%
- IC50 [6]: 143 µM
- IC50 [7]: 291 µM
- inhibition [2]: 66.8%
- IC50 [8]: 224 µM
- inhibition [3]: 92.2%
- IC50 [9]: 134 µM
- inhibition [4]: 43.4%
- IC50 [10]: 143 µM
- IC50 [11]: 291 µM
- IC50 [12]: 224 µM

Compound: O=C(CC(=O)Nc1ccccc1O)Nc1ccccc1O
- inhibition [1]: 23.1%
- inhibition [2]: 37%
- inhibition [3]: 57.2%
- inhibition [4]: 17.6%

Compound: O=c1ccc2cc(O[C@@H]3O[C@H](CO)[C@@H](O)[C@H](O)[C@H]3O)c(O)cc2o1
- inhibition [1]: 40.8%
- inhibition [2]: 34.2%
- inhibition [3]: 67.7%
- inhibition [4]: 29.6%

Compound: O=C(NCO)NCOCn1c(=O)n(CO)c(=O)n(CO)c1=O
- IC50 [13]: 5.3 µM
- IC50 [15]: 5.29 µM
- IC50 [14]: 5 µM
- IC50 [16]: 4.98 µM

Compound: CCN(CC)CCCC(C)Nc1cc(F)cc2cccnc12 (stereo not given)
- inhibition [1]: 36.5%
- inhibition [2]: 48.9%
- inhibition [3]: 27.6%
- inhibition [4]: 41.2%

Compound: O=C(NNC(=O)c1ccccc1O)c1ccccc1O.O=C(NNCC(O)COc1ccccc1)c1ccccc1O (stereo not given)
- IC50 [13]: 2 µM
- IC50 [15]: 1.04 µM
- IC50 [14]: 1.5 µM
- IC50 [16]: 0.801 µM

Compound: COc1cc(N)ccc1C(=O)NC(CCC(=O)O)C(=O)O (stereo not given)
- IC50 [5]: 203 µM
- IC50 [6]: 270 µM
- IC50 [7]: 271 µM
- IC50 [8]: 228 µM
- IC50 [9]: 203 µM
- IC50 [10]: 271 µM
- IC50 [11]: 270 µM
- IC50 [12]: 230 µM

Compound: Cc1cc(CC(=O)NCCO)n(CCO)c(=O)c1
- inhibition [1]: 45.3%
- inhibition [2]: 47.9%
- inhibition [3]: 90.6%
- inhibition [4]: 30.3%

Compound: O=C(N/N=C/c1ccc(O)cc1O)N/N=C/c1ccc(O)cc1O
- IC50 [13]: 26 µM
- IC50 [15]: 26.3 µM
- IC50 [17]: 20.6 µM
- IC50 [18]: 20.6 µM

Compound: O=C(O)CNC(=O)c1ccccc1O
- inhibition [1]: 28.9%
- inhibition [2]: 33.3%
- inhibition [3]: 25%
- inhibition [4]: 33.3%
